Published values from different studies.
Lines come from different studies, so protocols differ.
G protein-coupled receptor 88: G protein-coupled receptor 88 (Homo sapiens, UniProt Q9GZN0)
PDGFRA: Platelet-derived growth factor receptor alpha (PDGFRA, Homo sapiens, UniProt P16234)
Cnr2: Cannabinoid receptor 2 (Cnr2, Mus musculus, UniProt P47936)

The Emax of CC[C@H](C)COc1ccc([C@@H](CO)C(=O)N[C@H](C)c2ccccc2)cc1 is reported as 88% (G protein-coupled receptor 88; cAMP, agonist, TR-FRET).
C#Cc1n[nH]c2c(-c3cn([C@@H](C)c4ccccn4)c(=O)[nH]c3=O)cc(F)cc12 gave an inhibition of 1.8% (Ephrin type-B receptor 1 (EPHB1, Homo sapiens, UniProt P54762); enzyme activity, inhibitor; 0.1 µM).
The remaining binding of Cc1nn(C)cc1-c1nc2c(N3CCN(Cc4ccc(Cl)cc4)CC3)c(Cl)cnc2[nH]1 is reported as 2.4% (5'-AMP-activated protein kinase catalytic subunit alpha-1 (PRKAA1, Homo sapiens, UniProt Q13131); binding, competition with immobilised ligand; 1 µM).
Cc1nc2c(=O)n(C)c(=O)nc-2n(C)n1 has a ΔTm of -1.43 °C (Protein disulfide-isomerase (P4HB, Homo sapiens, UniProt P07237); thermal stability, DSF; 1 µM).
With CCCCCOc1ccc([C@@H](CO)C(=O)N[C@H](C)c2ccccc2)cc1 the Emax was 103% (G protein-coupled receptor 88; cAMP, agonist, TR-FRET; CHO).
COc1ncccc1-c1cnn2ccc(N3CCN(C(=O)OC(C)C)CC3)nc12 gave a remaining binding of 100% (PDGFRA; binding, competition with immobilised ligand; 1 µM).
CC[C@H](NC(=O)OCc1ccccc1)C(=O)N[C@H](C(=O)N[C@@H](CC(C)C)C(=O)N(C)N(C#N)CCC(N)=O)C(C)(C)C gave a kon of 17300 M⁻¹ s⁻¹ (Procathepsin L (CTSL, Homo sapiens, UniProt P07711); enzyme activity, inhibitor).
Nc1ncc(-c2nc(N3CCOCC3)nc(N3CCOCC3)n2)c(C(F)F)n1 gave a remaining binding of 100% (Mitogen-activated protein kinase kinase kinase kinase 5 (MAP4K5, Homo sapiens, UniProt Q9Y4K4); binding, competition with immobilised ligand; 10 µM).
Cn1cc(-c2cccc(N3CCc4c(sc5c4CC(C)(C)C5)C3=O)c2CO)cc(Nc2ccncn2)c1=O has an inhibition of -4% (Platelet-derived growth factor receptor alpha (PDGFRA, Homo sapiens, UniProt P16234, T674I); enzyme activity, inhibitor; 1 µM).
CCC[C@H](C)COc1ccc([C@@H](CO)C(=O)N[C@H](C)c2ccccc2)cc1 gave an Emax of 97% (G protein-coupled receptor 88; cAMP, agonist, TR-FRET; CHO).
The Emax of CCOC(=O)C(CC)(CCCSCCOCCOCCOCCNC(=O)OC(C)(C)C)NC(=O)c1ccc(C2CC2)c(Cc2ccc(F)cc2)n1 (stereo not drawn) is reported as 87% (Cnr2; cAMP, agonist).
CCN1CCN(Cc2ccc(C(=O)Nc3ccc(C)c(Oc4ccc5c(c4)CC(=O)N5)c3)cc2C(F)(F)F)CC1 gave a remaining binding of 100% (Cyclin-dependent kinase 13 (CDK13, Homo sapiens, UniProt Q14004); binding, competition with immobilised ligand; 1 µM).
With CCOC(=O)C(CC)(CCCSCCOCCOCCNc1ccc([N+](=O)[O-])c2nonc12)NC(=O)c1ccc(C2CC2)c(Cc2ccc(F)cc2)n1 (racemic) the Emax was 123% (Cnr2; cAMP, agonist).
For CCCC#Cc1ccc([C@@H](CO)C(=O)N[C@H](C)c2ccccc2)cc1, the Emax was 92% (G protein-coupled receptor 88; cAMP, agonist, TR-FRET).
Cn1cc(-c2cc(F)cc(N3CCn4c(cc5c4CCCC5)C3=O)c2CO)cc(Nc2ccc(N3CCN(C4COC4)CC3)cn2)c1=O gave an inhibition of 23% (PDGFRA; enzyme activity, inhibitor; 0.1 µM).
